Compounds with a hit are over-represented: about 2.5% of the library has one in this group of screens.
NALP3 yeast inh: inhibitors of NALP3 inflammasome in yeast | Yeast reconstituted NLRP3/ASC/caspase-1, beta-gal luminescence, 24 h | inhibition, % at 10 µM | 330,000 compounds, 0.39% hits | AID 2825;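 active means inhibition of 50% or more; inactive means inhibition below 50%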;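 further: plate controls were induced DMSO wells for no effect and uninduced yeast grown without galactose for full effect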
MC4R barr agon: human MC4R agonism via beta-arrestin. 360,000 compounds, 0.98% hits. U2OS MC4R beta-arrestin complementation, luminescence; percent of melanotan II response, DMSO zero. activation, % at 8.9 µM. AID 540308;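 active means activation above a per-plate cutoff, the mean activation of sample wells on that plate plus 3 SD, cut at about 8% in these data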
Target sequence (P32245 whole entry, looked up): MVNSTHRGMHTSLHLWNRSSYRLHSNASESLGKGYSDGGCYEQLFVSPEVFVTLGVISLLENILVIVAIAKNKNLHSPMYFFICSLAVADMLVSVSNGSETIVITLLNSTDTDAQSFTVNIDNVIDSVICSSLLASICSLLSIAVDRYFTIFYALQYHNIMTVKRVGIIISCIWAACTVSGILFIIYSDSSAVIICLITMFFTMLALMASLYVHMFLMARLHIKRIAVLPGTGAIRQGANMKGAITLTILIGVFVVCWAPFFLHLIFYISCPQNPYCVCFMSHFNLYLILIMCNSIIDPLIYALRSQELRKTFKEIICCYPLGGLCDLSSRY
NALP1 inh: blocks the NALP1 inflammasome reconstituted in yeast | S. cerevisiae NALP1/ASC/caspase-1 growth, X-gal OD620, 72 h | inhibition, % at 10 µM | 280,000 compounds, 0.61% hits | AID 2071; in the data active means inhibition mostly above about 24%, no sharp cut-off; inactive means mostly below about 32%
TbMetRS inhib: Trypanosoma brucei MetRS inhibition; purified T. brucei MetRS, ATP depletion, Kinase-Glo luminescence; inhibition, % at 11.9 µM; 360,000 compounds, 0.4% hits; AID 624268;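 active means inhibition above a per-plate cutoff of the control wells' mean inhibition plus 3 SD, cut at about 5.5% in these data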;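 further: 0% = DMSO wells median and 100% = median of wells with control inhibitor compound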
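Assay system: T. brucei methionyl-tRNA synthetase, purified | Medium: HEPES buffer with MgCl2, KCl, DTT, spermine, BSA, pyrophosphatase | Compound: 11.9 µM single point | Incubation: 15 min enzyme-compound preincubation, 2 h reaction, 10 min detection, 25 °C | Measured by: Kinase-Glo luciferase luminescence reporting remaining unconsumed ATP | Measure: % inhibition normalized to control-well medians | Replication: Singlicate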
Bfl-1 A1 inh: inhibitors of the anti-apoptotic protein A1, read as caspase activation; MEF A1-2A-BIM cells, Caspase-Glo 3/7 luminescence, 3 h; percent of clofoctol response, vehicle zero; caspase activation, % (no concentration beside the values); 330,000 compounds, 0.066% hits; AID 2462;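 active means over half of replicate activation scores above 10%, or exactly half above 10 with the replicate mean above 10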
MC4R antag cAMP: blocks human MC4R cAMP signaling | P32245 | inhibition, % at 6.5 µM | MC4R-expressing cells, MTII-stimulated cAMP, LANCE TR-FRET | 360,000 compounds, 0.48% hits;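 active means inhibition above its plate's cutoff, the mean of tested wells on that plate plus 3 SD, cut at about 29% in these data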;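 further: 0% = Melanotan II alone and 100% = Melanotan II plus saturating MCL0020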
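Assay system: human MC4R-expressing U2OS cells; reagent: Melanotan II stimulation of cells; dosing: 6.5 µM single dose; timing: compound 30 min, challenge 1 h, detection 1 h; signal: TR-FRET cAMP assay; replicates: one well per compound, no replicates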
NALP3 confirm: NALP3 inhibition confirmation in yeast; shares compounds with NALP3 yeast inh; yeast expressing human NALP3, luminescence; inhibition, % at 10 µM; 1,300 compounds, 81% hits; in the data active means inhibition above about 48%
Casp1-ASC yeast: counter-screen for NALP3 inhibitors: yeast caspase-1-ASC. shares compounds with NALP3 yeast inh. yeast expressing Caspase-1-ASC, luminescence counter screen. inhibition, % at 10 µM. 1,000 compounds, 66% hits
NALP3 yeast rt: yeast NALP3 inhibition, confirmed on retest; AID 488794; yeast expressing human NALP3, luminescence read-out; 1,000 compounds, 53% hits; inhibition, % at 10 µM; shares compounds with NALP3 yeast inh
cAMP nonselect: U2OS forskolin cAMP inhibition counter-screen | shares compounds with MC4R antag cAMP | parental U2OS, LANCE TR-FRET | inhibition, % at 6.5 µM | 1,600 compounds, 26% hits;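 active means mean inhibition over triplicates above the low-control well mean plus 3 SD, set per campaign, cut at about 13% in these data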;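 further: signal is single emission at 671 nm which falls as cellular cAMP rises; 0% = forskolin-stimulated wells and 100% = buffer without forskolin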
MC4R cAMP antag: human MC4R cAMP antagonism confirmation; shares compounds with MC4R antag cAMP; MC4R-expressing cells, MTII-stimulated cAMP, TR-FRET; inhibition, % at 6.5 µM; 1,600 compounds, 27% hits; in the data active means inhibition above about 29%;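 further: 0% = agonist stimulated wells alone and 100% = agonist stimulated wells plus saturating reference antagonist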
Active calls of the source: *; . = not tested or not shown. Unless noted, no stated cut-off is given here; in the data, active means inhibition above about 50%; inactive means the rest.

SMILES | NALP3 yeast inh | MC4R barr agon | NALP1 inh | TbMetRS inhib | Bfl-1 A1 inh | MC4R antag cAMP | NALP3 confirm | others
C[C@]12CC[C@@H](O)CC1=CCC1C2CC[C@@]2(C)C1CC[C@@H]2O (some centres undefined) | . | -1.2 | . | -0.3 | . | 10.7 | .
CN(C)c1ccc(NC(=O)CN2C(=O)CN=C(c3ccccc3)c3cc(Cl)ccc32)cc1 | 25.4 | 0.0 | 22.4 | 0.4 | -0.2 | 4.2 | .
Cc1[nH]nc2ccc(-c3cncc(OC[C@@H](N)Cc4c[nH]c5ccccc45)c3)cc12 | . | 2.8 | . | 0.5 | . | -5.9 | .
C[C@]12CCC3C(CC[C@H]4C[C@@H](O)CC[C@]34C)[C@H]1CC[C@H]2O (some centres undefined) | 51.1* | -1.2 | . | -0.2 | -1.1 | -8.1 | 57.5*
O=c1c2ccccc2nc(-c2cccs2)n1-c1ccccc1 | 3.4 | -2.3 | 1.5 | -0.5 | 0.7 | 0.3 | .
COc1cccc(C2CCN(C)C2)c1 (centres undefined) | . | 2.0 | . | -0.1 | . | 11.9 | .
CCOC(=O)C1(CCc2ccccc2)CCN(CC(O)CO)CC1 (centres undefined) | 20.4 | -1.4 | -1.2 | -0.3 | -0.5 | 6.5 | .
C[C@]12CC[C@@H](O)C[C@@H]1CC[C@@H]1[C@@H]2CC[C@]2(C)[C@@H](O)CC[C@@H]12 | 53.2* | 0.5 | 32.9 | -1.2 | 0.4 | -5.0 | 66.3* | Casp1-ASC yeast=56.5*;NALP3 yeast rt=49.0
Cc1ccccc1C(=O)N1Cc2cnnn2-c2ccccc2C1C#N (centres undefined) | . | 2.3 | . | -0.6 | . | 4.5 | .
CCCCC/C(=N\O)c1c[nH]c2ccccc12 | 54.9* | 0.9 | 7.8 | 1.4 | 1.9 | -1.5 | 56.8* | Casp1-ASC yeast=53.1*;NALP3 yeast rt=46.4
C[C@@H]1CN([C@@H](C)CO)C(=O)CCCn2nncc2CO[C@H]1CN(C)C(=O)Oc1ccc2ccccc2c1 | . | 0.6 | . | -1.4 | . | -1.7 | .
C[CH2][Hg][S]c1ccccc1C(=O)O | 97.6* | -0.8 | . | -0.8 | 2.7 | 95.2* | 99.4* | Casp1-ASC yeast=99.6*;NALP3 yeast rt=98.7*;cAMP nonselect=40.0*;MC4R cAMP antag=91.4*
CCOP(=O)(CCP(=O)(OCC)OCC)OCC.C[CH2][Sn]([Cl])([Cl])[CH2]C | . | -1.6 | . | 0.5 | . | 69.9* | . | cAMP nonselect=10.8;MC4R cAMP antag=28.9*
O=C1NC(=O)N(c2ccccc2)C(=O)/C1=C/c1ccc(Sc2ccccc2)o1 | . | -2.4 | -4.9 | -0.3 | -1.4 | 29.3* | . | cAMP nonselect=17.6*;MC4R cAMP antag=5.7
COC(=O)C1=C(c2cccc(OCc3ccccc3)c2)C[C@@H]2CC[C@H]1N2C(=O)NCc1ccccc1C(F)(F)F | 7.0 | 2.2 | . | -0.3 | 0.8 | 7.0 | .
CC1(C)C(=O)CC[C@@]2(C)C1=CCC1C2CC[C@]2(C)C(=O)CCC12 (some centres undefined) | 58.8* | -0.6 | . | 0.0 | 0.0 | -10.7 | 47.7*
C[C@]12C=CC(=O)C=C1CC[C@@H]1C2CC[C@]2(C)OC(=O)CCC12 (some centres undefined) | 4.2 | 0.0 | 9.7 | 0.3 | 0.0 | 5.3 | .
COC(=O)C(O)(c1ccc(N(C)C(=O)OC(C)C)cc1)C(F)(F)F (centres undefined) | 1.2 | 2.6 | 16.1 | -0.6 | 0.1 | -4.7 | .
O=C(CCC(=O)N1CC2C[C@@H](C1)Cn1c2cccc1=O)NCCc1ccccc1F | 5.3 | 0.8 | -6.3 | -2.5 | 0.0 | 5.1 | .
C/C(=N\Nc1cccc2ccccc12)c1c(O)n(Cc2ccccc2)c(=O)[nH]c1=O | -5.7 | 0.0 | 35.1 | 0.3 | -1.9 | 28.5* | . | cAMP nonselect=-1.8;MC4R cAMP antag=-6.9
Cc1ccccc1CN1Cc2cnnn2-c2ccccc2C1C#N (centres undefined) | . | -0.8 | . | 0.3 | . | 37.1* | . | cAMP nonselect=5.0;MC4R cAMP antag=45.1*
NC(=S)c1cn(C2OC(CO)C(O)C2O)c2ncnc(N)c12 (centres undefined) | . | -2.2 | -0.4 | 5.2 | 3.7 | 31.1* | . | cAMP nonselect=0.5;MC4R cAMP antag=28.0
Cc1cc(=O)oc2cc(OCC(=O)N3C[C@H]4C[C@@H](C3)c3cccc(=O)n3C4)ccc12 | 12.8 | -0.5 | 15.8 | 0.2 | -1.7 | 4.2 | .
C[C@]12CC[C@H](O)CC1C(=O)CC1C2CC[C@@]2(C)C1CC[C@@H]2O (some centres undefined) | 50.0 | 0.1 | . | 0.2 | 0.1 | 23.0 | 43.5 | Casp1-ASC yeast=50.3*;NALP3 yeast rt=34.1
CCOC(=O)c1c(C)n(Cc2ccccc2)c2ccc(OCC(O)CNC(C)(C)C)cc12 (centres undefined) | 19.8 | -0.9 | -5.7 | -0.8 | 1.4 | 1.7 | .
SMILES | NALP3 yeast inh | MC4R barr agon | NALP1 inh | TbMetRS inhib | Bfl-1 A1 inh | MC4R antag cAMP | NALP3 confirm | others
Nc1ncnc2c1ccn2[C@@H]1O[C@H](CO)[C@@H](O)[C@H]1O | 4.5 | 0.1 | . | 0.6 | -1.0 | 44.7* | . | cAMP nonselect=93.6*;MC4R cAMP antag=78.5*
CCOCC1(CCc2ccccc2)C(=O)NC(=S)NC1=O | . | -0.2 | . | -0.6 | . | 5.3 | .
C[C@]12CCC3C(CC[C@H]4C[C@@H](O)CC[C@]34C)C1C[C@@H](O)[C@]2(C)O (some centres undefined) | 50.1* | -1.1 | . | -0.2 | -0.1 | -0.1 | 56.8*
CCOP(=O)(OCC)OCC | 2.4 | -0.5 | . | -0.4 | -0.3 | 6.2 | .
CN1C(=O)C(=Cc2ccccc2OCc2ccccc2Cl)C(=O)N(C)C1=O | 17.2 | 0.2 | . | -0.1 | 0.4 | -5.2 | .
CCC1C=CC=CC[C@H](C)[C@@H](O)[C@](C)(O)C(=O)[C@@H](C)[C@H](O)[C@@H](C)C(=O)[C@H](C)[C@@H](O)[C@H](C)C=CC(=O)OC2[C@@H](C)C(CC1)OC1(CC[C@@H](C)C(C[C@H](C)O)O1)[C@@H]2C (some centres undefined) | 81.8* | . | . | . | -0.9 | . | 88.5* | Casp1-ASC yeast=56.9*;NALP3 yeast rt=72.2*
CN1C(=O)C(=Cc2c(OCc3cnc(Cl)s3)ccc3ccccc23)C(=O)N(C)C1=O | 59.3* | -1.6 | 2.2 | 0.4 | -0.8 | 3.6 | 58.1* | Casp1-ASC yeast=72.5*;NALP3 yeast rt=61.7*

Screening results: PubChem BioAssay, several laboratories
